Non-standard residues stand in square brackets, D forms with d. Residues, ends and D or L forms follow the SMILES beside them. dPhe(4-Cl) = N[C@H](Cc1ccc(Cl)cc1)C(=O)O; dPhe(4-F) = N[C@H](Cc1ccc(F)cc1)C(=O)O; d2Nal = N[C@H](Cc1ccc2ccccc2c1)C(=O)O
Assays:
Assay type in all cases: functional
[1] = system: Rattus norvegicus; test: Evaluation of antagonistic potency by rat anti-ovulatory assay when administered in 50% propylene glycol / 0.9% mazola corn oil vehicle
Procedure, shortened: (§1)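 Rats with at least two normal 4-day estrous cycles (daily vaginal lavage cytology, at least 12 days) given the analogue subcutaneously in vehicle, 50% propylene glycol/0.9% saline or Mazola corn oil, at noon on proestrus or on diestrus II (24 h earlier). On expected estrus morning, oviducts examined for ovulated eggs. ED50 from percent ovulating versus log-dose, usually three or more dose groups, 10 animals per group.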

[2] = system: Rattus norvegicus; test: Evaluation of antagonistic potency by rat anti-ovulatory assay when administered in 50% propylene glycol / 0.9% saline vehicle; procedure, shortened: as §1
[3] = species on record: Rattus norvegicus; test: Duration of anti-ovulatory activity was measured at noon on diestrus II and the vehicle was 50% propylene glycol /0.9 % mazola corn oil; procedure, shortened: as §1
[4] = species on record: Rattus norvegicus; test: Duration of proestrus and the vehicle was 50% propylene glycol /0.9 % mazola corn oil; procedure, shortened: as §1
[5] = species on record: Rattus norvegicus; test: Duration of anti-ovulatory activity was measured at noon on diestrus II and the vehicle was 50% propylene glycol /0.9 % saline; procedure, shortened: as §1

Structure (SMILES)	ED50 [1]	ED50 [2]	ED50 [3]	ED50 [4]	ED50 [5]
CC(=O)N[C@H](Cc1ccccc1)C(=O)N[C@H](Cc1ccc(Cl)cc1)C(=O)N[C@H](Cc1c[nH]c2ccccc12)C(=O)N[C@@H](CO)C(=O)N[C@@H](Cc1ccc(O)cc1)C(=O)N[C@H](Cc1c[nH]c2ccccc12)C(=O)N[C@@H](CC(C)C)C(=O)N[C@@H](CCCN=C(N)N)C(=O)N1CCC[C@H]1C(=O)NCC(N)=O	74 ug injection-1	160 ug injection-1			
CC(=O)N1CCC[C@H]1C(=O)N[C@H](Cc1ccc(F)cc1)C(=O)N[C@H](Cc1ccc2ccccc2c1)C(=O)N[C@@H](CO)C(=O)N[C@@H](Cc1ccc(O)cc1)C(=O)N[C@H](Cc1ccc(N)cc1)C(=O)N[C@@H](CC(C)C)C(=O)N[C@@H](CCCN=C(N)N)C(=O)N1CCC[C@H]1C(=O)NCC(N)=O		72 ug injection-1			
CC(=O)N[C@H](Cc1ccc(Cl)cc1)C(=O)N[C@H](Cc1ccc(Cl)cc1)C(=O)N[C@H](Cc1c[nH]c2ccccc12)C(=O)N[C@@H](CO)C(=O)N[C@@H](Cc1ccc(O)cc1)C(=O)N[C@H](CCCN=C(N)N)C(=O)N[C@@H](CC(C)C)C(=O)N[C@@H](CCCN=C(N)N)C(=O)N1CCC[C@H]1C(=O)N[C@H](C)C(N)=O (Ac-[dPhe(4-Cl)][dPhe(4-Cl)][dW]SY[dR]LRP[dA]-NH2)	1.2 µg injection-1	1.8 ug injection-1	5 µg	1.2 µg	
CC(=O)N[C@H](Cc1ccc2ccccc2c1)C(=O)N[C@H](Cc1ccc(F)cc1)C(=O)N[C@H](Cc1c[nH]c2ccccc12)C(=O)N[C@@H](CO)C(=O)N[C@@H](Cc1ccc(O)cc1)C(=O)N[C@H](CCCN=C(N)N)C(=O)N[C@@H](CC(C)C)C(=O)N[C@@H](CCCN=C(N)N)C(=O)N1CCC[C@H]1C(=O)NCC(N)=O (Ac-[d2Nal][dPhe(4-F)][dW]SY[dR]LRPG-NH2)		2.4 ug injection-1	9 µg	1.1 µg	
CC(=O)N[C@H](C(=O)N[C@H](Cc1ccc(F)cc1)C(=O)N[C@H](Cc1ccc2ccccc2c1)C(=O)N[C@@H](CO)C(=O)N[C@@H](Cc1ccc(O)cc1)C(=O)N[C@H](Cc1ccc2ccccc2c1)C(=O)N[C@@H](CC(C)C)C(=O)N[C@@H](CCCN=C(N)N)C(=O)N1CCC[C@H]1C(=O)NCC(N)=O)[C@@H](C)O	4.5 ug injection-1	7 ug injection-1			
CC(=O)N[C@H](Cc1ccc(Cl)cc1)C(=O)N[C@H](Cc1ccc(Cl)cc1)C(=O)N[C@H](Cc1ccc2ccccc2c1)C(=O)N[C@@H](CO)C(=O)N[C@@H](Cc1ccc(O)cc1)C(=O)N[C@H](Cc1ccc2ccccc2c1)C(=O)N[C@@H](CC(C)C)C(=O)N[C@@H](CCCN=C(N)N)C(=O)N1CCC[C@H]1C(=O)NCC(N)=O		400 ug injection-1			
CCNC(=O)[C@@H]1CCCN1C(=O)[C@H](CCCN=C(N)N)NC(=O)[C@H](CC(C)C)NC(=O)[C@@H](Cc1ccc2ccccc2c1)NC(=O)[C@H](Cc1ccc(O)cc1)NC(=O)[C@H](CO)NC(=O)[C@@H](Cc1ccc2ccccc2c1)NC(=O)[C@@H](Cc1ccc(F)cc1)NC(=O)[C@@H]1CCCN1C(C)=O		3.4 ug injection-1			
CC(=O)N1CCC[C@H]1C(=O)N[C@H](Cc1ccc(Cl)cc1)C(=O)N[C@H](Cc1ccc2ccccc2c1)C(=O)N[C@@H](CO)C(=O)N[C@@H](Cc1ccc(O)cc1)C(=O)N[C@H](Cc1ccc2ccccc2c1)C(=O)N[C@@H](CC(C)C)C(=O)N[C@@H](CCCN=C(N)N)C(=O)N1CCC[C@H]1C(=O)NCC(N)=O	3.6 ug injection-1	4.8 ug injection-1			
CC(=O)N[C@H](Cc1ccc2ccccc2c1)C(=O)N[C@H](Cc1ccc(F)cc1)C(=O)N[C@H](Cc1ccc2ccccc2c1)C(=O)N[C@@H](CO)C(=O)N[C@@H](Cc1ccc(O)cc1)C(=O)N[C@H](CCCN=C(N)N)C(=O)N[C@@H](CC(C)C)C(=O)N[C@@H](CCCN=C(N)N)C(=O)N1CCC[C@H]1C(=O)NCC(N)=O		16 ug injection-1			
CC(C)C[C@H](NC(=O)[C@@H](Cc1ccc2ccccc2c1)NC(=O)[C@H](Cc1ccc(O)cc1)NC(=O)[C@H](CO)NC(=O)[C@@H](Cc1ccc2ccccc2c1)NC(=O)[C@@H](Cc1ccc(F)cc1)NC(=O)[C@H](COCc1ccccc1)NC(=O)OC(C)(C)C)C(=O)N[C@@H](CCCN=C(N)N)C(=O)N1CCC[C@H]1C(=O)NCC(N)=O		400 ug injection-1			
CC(=O)N1CCC[C@H]1C(=O)N[C@H](Cc1ccc(Cl)cc1)C(=O)N[C@H](Cc1ccccc1)C(=O)N[C@@H](CO)C(=O)N[C@@H](Cc1ccc(O)cc1)C(=O)N[C@H](Cc1ccc2ccccc2c1)C(=O)N[C@@H](CC(C)C)C(=O)N[C@@H](CCCN=C(N)N)C(=O)N1CCC[C@H]1C(=O)NCC(N)=O		5.6 ug injection-1			
CC(C)C[C@H](NC(=O)[C@@H](Cc1ccc2ccccc2c1)NC(=O)[C@H](Cc1ccc(O)cc1)NC(=O)[C@H](CO)NC(=O)[C@@H](Cc1ccc2ccccc2c1)NC(=O)[C@@H](Cc1ccc(F)cc1)NC(=O)[C@@H]1CCCN1C=O)C(=O)N[C@@H](CCCN=C(N)N)C(=O)N1CCC[C@H]1C(=O)NCC(N)=O	4.4 ug injection-1	3 ug injection-1			
CC(=O)N[C@@H](CO)C(=O)N[C@H](Cc1ccc(F)cc1)C(=O)N[C@H](Cc1ccc2ccccc2c1)C(=O)N[C@@H](CO)C(=O)N[C@@H](Cc1ccc(O)cc1)C(=O)N[C@H](Cc1ccc2ccccc2c1)C(=O)N[C@@H](CC(C)C)C(=O)N[C@@H](CCCN=C(N)N)C(=O)N1CCC[C@H]1C(=O)NCC(N)=O	1.4 ug injection-1	4.3 ug injection-1			
CCNC(=O)[C@@H]1CCCN1C(=O)[C@H](CCCN=C(N)N)NC(=O)[C@H](CC(C)C)NC(=O)[C@@H](CCCN=C(N)N)NC(=O)[C@H](Cc1ccc(O)cc1)NC(=O)[C@H](CO)NC(=O)[C@@H](Cc1ccc2ccccc2c1)NC(=O)[C@@H](Cc1ccc(F)cc1)NC(=O)[C@@H]1CCCN1C(C)=O		32 ug injection-1			
CCNC(=O)[C@@H]1CCCN1C(=O)[C@H](CCCN=C(N)N)NC(=O)[C@H](CC(C)C)NC(=O)[C@@H](CCCN=C(N)N)NC(=O)[C@H](Cc1ccc(O)cc1)NC(=O)[C@H](CO)NC(=O)[C@@H](Cc1ccc2ccccc2c1)NC(=O)[C@@H](Cc1ccc(Cl)cc1)NC(=O)[C@@H]1CCCN1C(C)=O		14 ug injection-1			
CC(=O)N1CCC[C@H]1C(=O)N[C@H](Cc1ccc(F)cc1)C(=O)N[C@H](Cc1ccccc1)C(=O)N[C@@H](CO)C(=O)N[C@@H](Cc1ccc(O)cc1)C(=O)N[C@H](Cc1ccc2ccccc2c1)C(=O)N[C@@H](CC(C)C)C(=O)N[C@@H](CCCN=C(N)N)C(=O)N1CCC[C@H]1C(=O)NCC(N)=O		12.2 ug injection-1			
CC(=O)N1CCC[C@H]1C(=O)N[C@H](Cc1ccc(F)cc1)C(=O)N[C@H](Cc1ccc2ccccc2c1)C(=O)N[C@@H](CO)C(=O)N[C@@H](Cc1ccc(O)cc1)C(=O)N[C@H](Cc1ccc2ccccc2c1)C(=O)N[C@@H](CC(C)C)C(=O)N[C@@H](CCCN=C(N)N)C(=O)N1CCC[C@H]1C(=O)NCC(N)=O (stereo in doubt; 7)	4 µg	2.2 ug injection-1	140 µg		35 ug injection-1

Source: ChEMBL document CHEMBL1122725, “Luteinizing hormone-releasing hormone antagonists containing very hydrophobic amino acids” (1984)
